“Also recorded” adds a separate entry of the source. Like-named read-outs stand apart in the source and are kept apart here. Positions of bridges follow the written chain, without caps; N, C: chain ends. Non-standard residues stand in square brackets, D forms with d. Residues, ends and D or L forms follow the SMILES beside them. No end group written: not given here. *: point of attachment. S5 = C=CCCC[C@](C)(N)C(=O)O; code λ = not defined here; Dap = NC[C@H](N)C(=O)O; ClAc = O=C(CCl)*
B2: hBfl-1ΔTm(1–149) (domain or fragment)
chain: MTDCEFGYIYRLAQDYLQCVLQIPQPGSGPSKTSRVLQNVAFSVQKEVEKNLKSCLDNVNVVSVDTARTLFNQVMEKEFEDGIINWGRIVTIFAFEGILIKKLLRQQIAPDVDTYKEISYFVAEFIMNNTGEWIRQNGGWENGFVKKFE

Tests used:
[1] = biological target: T1, hBfl-1 (Homo sapiens, UniProt Q16548); test: DELFIA displacement of biotinylated BID BH3 peptide from hBfl-1; format: binding; details: hBfl-1 versus hMcl-1
T1 sequence (Q16548 with tags, fused parts or gaps): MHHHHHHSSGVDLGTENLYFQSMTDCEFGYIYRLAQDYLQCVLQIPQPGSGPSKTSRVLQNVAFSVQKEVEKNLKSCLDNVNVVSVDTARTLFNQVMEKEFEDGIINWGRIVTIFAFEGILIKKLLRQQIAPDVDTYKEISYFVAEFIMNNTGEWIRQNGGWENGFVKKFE

[2] = biological target: T1, hBfl-1; test: Covalent adduct formation by SDS gel electrophoresis; format: binding; details: hBfl-1 10 μM, equimolar peptide, 15 min to 2 h
How it was run: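 Synthetic peptide and human Bcl-2 family protein were incubated together at equimolar 10 μM. hBfl-1 (10 μM) was sampled with or without peptide at 15 min, 30 min, 1 h and 2 h. Samples were resolved by SDS-PAGE and stained with Coomassie.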

[3] = tested on: primary CLL cells; format: cell-based, human; details: primary CLL cells alone or cocultured with stroma-NK-tert cells, 48 h
How it was run: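 Primary CLL cells were taken as PBMC from heparinized patient blood by Ficoll density gradient, using samples >95% CD5+/CD19+. They were cultured in RPMI with 10% heat-inactivated FBS at 3 × 10^5 cells/well, 37 °C, 5% CO2, alone or on bone-marrow NK-tert stroma ([…]), with test compound for 48 h. Cells were gated CD19/CD5 (4 °C, 30 min), stained with DiOC6 (30 min, 37 °C), and analysed by flow cytometry as % SIA.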

[4] = biological target: T1, hBfl-1; test: Isothermal titration calorimetry against hBfl-1; format: binding; details: VP-ITC, reverse fashion (protein titrated into compound), 25 °C, PBS + 10% DMSO
[5] = biological target: Bcl-xL ΔTM (Bcl-xL deletion mutant lacking the transmembrane domain) (human); test: DELFIA displacement assay
[6] = biological target: Recombinant hBcl-2 protein (human); test: DELFIA displacement assay
[7] = biological target: B2; test: ITC
[8] = biological target: Bcl-xL ΔTM (Bcl-xL deletion mutant lacking the transmembrane domain) (human); test: DELFIA displacement assay; remark: listed apart in the source
[9] = biological target: T2, hBfl-1ΔTm(1–149) (human); test: DELFIA displacement assay
T2 chain: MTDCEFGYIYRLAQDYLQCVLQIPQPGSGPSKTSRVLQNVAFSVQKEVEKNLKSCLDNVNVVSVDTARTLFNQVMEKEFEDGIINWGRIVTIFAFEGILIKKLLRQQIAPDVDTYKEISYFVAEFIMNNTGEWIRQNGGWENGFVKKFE

[10] = biological target: Recombinant hBcl-2 protein (human); test: DELFIA displacement assay; remark: listed apart in the source
[11] = biological target: T3, hMcl-1 (172–323) (human), Q07820; test: DELFIA displacement assay
T3 chain: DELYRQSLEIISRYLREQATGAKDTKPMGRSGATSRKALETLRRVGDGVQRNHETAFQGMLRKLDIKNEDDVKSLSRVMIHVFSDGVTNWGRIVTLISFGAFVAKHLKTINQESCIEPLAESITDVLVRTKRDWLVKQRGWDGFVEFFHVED

[12] = biological target: hMcl-1 (172–323) (human, UniProt Q07820 172-323); test: DELFIA displacement assay
[13] = biological target: B2; test: DELFIA displacement assay
[14] = biological target: 130E7 (covalent hBIM derived BH3 peptide, Ac-λ…-NH2) (human); test: ITC
[15] = biological target: T4, biotin-BID (Biotin-lc-EDIIRNIARHLAQVGDSMDR-NH2) (N-terminal biotin-lc (aminohexanoic acid); C-terminal amide); test: DELFIA displacement assay
T4 peptide: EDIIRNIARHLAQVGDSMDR

Ac-CATQLRRFGDKLNFRQKLLN-NH2 [hNOXA]
increased affinity for hBfl-1 over hMcl-1 [1]: over 2 orders of magnitude
covalent complex with hBfl-1 (SDS-PAGE, Coomassie) [2]: formed a covalent complex

COc1cc([C@@H]2c3cc4c(cc3[C@@H](O[C@@H]3O[C@@H]5CO[C@@H](C)O[C@H]5[C@H](O)[C@H]3O)[C@H]3COC(=O)[C@H]23)OCO4)cc(OC)c1O [etoposide]
single agent activity (% SIA), in words [3]: limited activity

CC[C@H](C)[C@H](NC(=O)[C@H](CNC(=O)CCl)NC(C)=O)C(=O)N[C@@H](C)C(=O)N[C@@H](CCC(N)=O)C(=O)N[C@@H](CCC(=O)O)C(=O)N[C@@H](CC(C)C)C(=O)N[C@@H](CCCNC(=N)N)C(=O)N[C@@]1(C)CCC/C=C\CCC[C@@](C)(C(=O)N[C@@H](Cc2ccccc2)C(=O)N[C@@H](CC(N)=O)C(=O)N[C@@H](C)C(=O)N[C@@H](Cc2ccc(O)cc2)C(=O)N[C@@H](Cc2ccc(O)cc2)C(=O)N[C@@H](C)C(=O)N[C@@H](CCCNC(=N)N)C(=O)N[C@@H](CCCNC(=N)N)C(N)=O)NC(=O)[C@H](CC(=O)O)NC(=O)CNC(=O)[C@H]([C@@H](C)CC)NC1=O [130D11] (Ac-[Dap](ClAc)IAQELR[S5]IGD[S5]FNAYYARR-NH2; staple (Z) 8-12)
ITC KD hBfl-1 [4]: not detected; also recorded: no significant binding

NOXA B (Ac-…-NH2) (peptide)
IC50 [5]: > 1000 nM
IC50 [6]: > 1000 nM

NOXA A (Ac-…-NH2) (peptide)
IC50 [5]: > 1000 nM
IC50 [6]: > 1000 nM

Nc1nc(F)nc2c1ncn2[C@@H]1O[C@H](CO)[C@@H](O)[C@@H]1O [fludarabine]
single agent activity (% SIA), in words [3]: limited activity

PRRPRRPRRPRRPRR[Dap](ClAc)IAQELRRIGDEFNAYYARR [130G4]
Kd [7]: 23 nM

Ac-CATQLRRFGDKLN-NH2 [hNOXAs (Ac-…-NH2)]
IC50 [5]: > 1000 nM
IC50 [6]: > 1000 nM

Ac-[code h]ATQLRRFGDKLNFRQKLLN-NH2 [homo_hNOXA (Ac-h…-NH2)]
IC50 [8]: > 1000 nM
IC50 [9]: 83 nM
IC50 [10]: > 1000 nM
IC50 [11]: 266 nM

Ac-CATQLRRFGDKLNFRQKLLN-NH2 [hNOXA (Ac-CATQLRRFGDKLNFRQKLLN-NH2)]
IC50 [12]: 228 nM
IC50 [13]: 7.5 nM

Ac-CATQLRRFGDKLNFRQKLLNLISKLFC-NH2 (also: cyclic (cyc_), mode of cyclisation not given here) [cyc_hNOXA (Ac-CATQLRRFGDKLNFRQKLLNLISKLFC-NH2)]
IC50 [12]: 344 nM
IC50 [13]: 86 nM

Ac-AELPPEFAAQLRKIGDKVYC-NH2 [NOXA A (Ac-AELPPEFAAQLRKIGDKVYC-NH2)]
IC50 [13]: > 1000 nM

Ac-[code λ]ATQLRRFGDKLNFRQKLLN-NH2 (reading uncertain) [λ_hNOXA (Ac-λ…-NH2)]
IC50 [8]: > 1000 nM
IC50 [9]: 287 nM
IC50 [10]: > 1000 nM
IC50 [11]: 233 nM

B1: hMcl-1 (172-323), Q07820 172-323 (domain or fragment)
chain: DELYRQSLEIISRYLREQATGAKDTKPMGRSGATSRKALETLRRVGDGVQRNHETAFQGMLRKLDIKNEDDVKSLSRVMIHVFSDGVTNWGRIVTLISFGAFVAKHLKTINQESCIEPLAESITDVLVRTKRDWLVKQRGWDGFVEFFHVED
Kd [14]: 2 nM

Ac-CATQLRRFGDKLNFRQKLLN-NH2 [hNOXA (Ac-…-NH2)]
IC50 [5]: > 1000 nM
IC50 [6]: > 1000 nM

B2
binding result [15]: binds

Ac-CATQLRRFGDKLN-NH2 [hNOXAs (Ac-CATQLRRFGDKLN-NH2)]
IC50 [12]: > 1000 nM
IC50 [13]: 15 nM

Ac-AATQLRRFGDKLN-NH2 [C1A_hNOXAs (Ac-AATQLRRFGDKLN-NH2)]
IC50 [12]: > 1000 nM
IC50 [13]: > 1000 nM

Ac-PADLKDECAQLRRIGDKVNL-NH2 [NOXA B (Ac-PADLKDECAQLRRIGDKVNL-NH2)]
IC50 [13]: 431 nM

[Dap](ClAc)IAQELRRIGDEFNAYYARR [130E7]
Kd [7]: 2.6 nM

Source: paper PMC5320539 (ACS Chemical Biology, 2016)
